According to ChEMBL document CHEMBL5042469, “Unique Molecular Interaction with the Histone Deacetylase 6 Catalytic Tunnel: Crystallographic and Biological Characterization of a Model Chemotype” (J Med Chem, 2021):
Active and inactive are the calls of the source. The calls are words filed in the database; no cut-off is given here.

Assays:
MV4-11 [1] = assay: Induction of apoptosis in human MV4-11 cells assessed as viable cells at 0.25 uM incubated for 15 mins by Annexin-V/FITC staining based FACS analysis (reference value: 84.58%); type: functional; conditions: MV4-11, 0.25 h, read-out: Activity
Procedure, shortened: (§1)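 MV4-11 cells were dosed, then washed twice in cold PBS and resuspended in binding buffer at 1×10^6 cells/mL. Cells were stained with FITC-annexin V and propidium iodide for 15 min in the dark, diluted with binding buffer and analysed by flow cytometry within 1 h. Quadrants: LL viable, LR early apoptotic, UR late apoptotic. Duplicate experiments averaged; DMSO control.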

MV4-11 [2] = assay: Induction of apoptosis in human MV4-11 cells assessed as viable cells at 0.50 uM incubated for 15 mins by Annexin-V/FITC staining based FACS analysis (reference value: 84.58%); type: functional; conditions: MV4-11, 0.25 h, read-out: Activity; procedure, shortened: as §1
MV4-11 [3] = assay: Induction of apoptosis in human MV4-11 cells assessed as viable cells at 4 uM incubated for 15 mins by Annexin-V/FITC staining based FACS analysis (reference value: 84.58%); type: functional; conditions: MV4-11, 0.25 h, read-out: Activity; procedure, shortened: as §1
MV4-11 [4] = assay: Induction of apoptosis in human MV4-11 cells assessed as early apoptotic cells at 0.50 uM incubated for 15 mins by Annexin-V/FITC staining based FACS analysis (reference value: 7.28%); type: functional; conditions: dose 0.5 µM, 0.25 h; procedure, shortened: as §1
MV4-11 [5] = assay: Induction of apoptosis in human MV4-11 cells assessed as early apoptotic cells at 1 uM incubated for 15 mins by Annexin-V/FITC staining based FACS analysis (reference value: 7.28%); type: functional; conditions: 0.25 h; procedure, shortened: as §1
MV4-11 [6] = assay: Induction of apoptosis in human MV4-11 cells assessed as early apoptotic cells at 2 uM incubated for 15 mins by Annexin-V/FITC staining based FACS analysis (reference value: 7.28%); type: functional; conditions: 0.25 h; procedure, shortened: as §1
MV4-11 [7] = assay: Induction of apoptosis in human MV4-11 cells assessed as late apoptotic cells at 0.25 uM incubated for 15 mins by Annexin-V/FITC staining based FACS analysis (reference value: 4.36%); type: functional; procedure, shortened: as §1
Histone deacetylase 7 = Histone deacetylase 7 (Homo sapiens, UniProt Q8WUI4); assay: Inhibition of full length human HDAC7 using FAM-labeled acetylated peptide as substrate by electrophoretic mobility shift assay
Procedure, shortened: (§2)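 Full-length human HDAC isoform enzymatic assay by electrophoretic mobility shift, using a FAM-labelled acetylated peptide substrate. […] Values are the mean of duplicate experiments with 95% confidence intervals.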

Histone deacetylase 2 = Histone deacetylase 2 (Homo sapiens, UniProt Q92769); assay: Inhibition of full length human HDAC2 using FAM-labeled acetylated peptide as substrate by electrophoretic mobility shift assay; procedure, shortened: as §2
MV4-11 [8] = assay: Induction of apoptosis in human MV4-11 cells assessed as viable cells at 4 uM incubated for 15 mins by Annexin-V/FITC staining based FACS analysis (reference value: 35.53%); type: functional; conditions: MV4-11, 0.25 h, read-out: Activity; procedure, shortened: as §1
MV4-11 [9] = assay: Induction of apoptosis in human MV4-11 cells assessed as early apoptotic cells at 0.25 uM incubated for 15 mins by Annexin-V/FITC staining based FACS analysis (reference value: 0.70%); type: functional; procedure, shortened: as §1
MV4-11 [10] = assay: Induction of apoptosis in human MV4-11 cells assessed as early apoptotic cells at 4 uM incubated for 15 mins by Annexin-V/FITC staining based FACS analysis (reference value: 0.70%); type: functional; conditions: 0.25 h; procedure, shortened: as §1
MV4-11 [11] = assay: Induction of apoptosis in human MV4-11 cells assessed as late apoptotic cells at 0.25 uM incubated for 15 mins by Annexin-V/FITC staining based FACS analysis (reference value: 4.17%); type: functional; procedure, shortened: as §1
MV4-11 [12] = assay: Induction of apoptosis in human MV4-11 cells assessed as late apoptotic cells at 4 uM incubated for 15 mins by Annexin-V/FITC staining based FACS analysis (reference value: 4.17%); type: functional; conditions: 0.25 h; procedure, shortened: as §1
MV4-11 [13] = assay: Induction of ROS generation in human MV4-11 cells at 10 uM measured over 4 hrs by DCFDA staning based spectrophotometric analysis; type: functional, cell-based
Procedure, shortened: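 MV4-11 cells were washed once in PBS and loaded with DCFDA (33 μM) for 30 min at 37 °C in the dark. Cells were then washed, resuspended in supplemental buffer and dosed with compound. Fluorescence (Ex/Em 485/535) was followed for up to 4 h against a DMSO control.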

[14] = Stability in human whole blood assessed as compound remaining measured after 30 mins; type: ADME, tissue-based; conditions: read-out: Stability
[15] = Stability in human whole blood assessed as compound remaining measured after 60 mins; type: ADME, tissue-based; conditions: read-out: Stability
[16] = Half life in mouse plasma incubated for 1 hr; type: ADME, cell-free
Procedure, shortened: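 Compound was incubated in mouse plasma or in pooled human whole blood. […] Triplicate studies, averaged.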

[17] = Cmax in Balb/c mouse at 50 mg/kg, ip by LC-MS/MS analysis; type: ADME, organism-based; set-up: route intraperitoneal, dose 50 mg/kg; conditions: in vivo
Procedure, shortened: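 Male BALB/c mice received a single intraperitoneal dose from a 50 mg/mL solution in 5% DMSO, 30% PEG400, 1% Tween80 and 64% saline. Blood was collected at several time points and the compound quantified by triple-quadrupole LC-MS/MS.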

[18] = Kinetic solubility in pH 7.4 PBS buffer assessed as saturation concentration by HPLC analysis; type: physicochemical
Ramos = assay: Anti-proliferative activity against human Ramos cells assessed as cell viability measured after 72 hrs by Cell-Titer assay; type: functional, cell-based
Procedure, shortened: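 Cells were plated in 96-well plates and received compound or vehicle (0.5% DMSO) 24 h later. CellTiter-Blue was added at 72 h and fluorescence read at 560/590 nm. IC50 derived by non-linear regression.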

Histone deacetylase 2, sequence (Q92769 whole entry): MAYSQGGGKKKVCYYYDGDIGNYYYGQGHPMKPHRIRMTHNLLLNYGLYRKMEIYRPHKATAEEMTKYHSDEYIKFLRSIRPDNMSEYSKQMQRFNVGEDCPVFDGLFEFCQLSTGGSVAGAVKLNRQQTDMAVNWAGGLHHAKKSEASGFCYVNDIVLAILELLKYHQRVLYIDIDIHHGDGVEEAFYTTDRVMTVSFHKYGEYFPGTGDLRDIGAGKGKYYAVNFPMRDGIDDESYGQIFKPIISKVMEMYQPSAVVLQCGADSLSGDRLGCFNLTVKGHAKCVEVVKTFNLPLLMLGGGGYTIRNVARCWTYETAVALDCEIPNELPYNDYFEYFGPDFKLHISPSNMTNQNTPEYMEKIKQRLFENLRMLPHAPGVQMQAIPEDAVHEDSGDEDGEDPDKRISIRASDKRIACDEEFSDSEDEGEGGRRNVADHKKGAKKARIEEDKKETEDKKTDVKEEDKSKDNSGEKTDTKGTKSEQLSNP
Histone deacetylase 7, sequence (Q8WUI4 whole entry, canonical isoform): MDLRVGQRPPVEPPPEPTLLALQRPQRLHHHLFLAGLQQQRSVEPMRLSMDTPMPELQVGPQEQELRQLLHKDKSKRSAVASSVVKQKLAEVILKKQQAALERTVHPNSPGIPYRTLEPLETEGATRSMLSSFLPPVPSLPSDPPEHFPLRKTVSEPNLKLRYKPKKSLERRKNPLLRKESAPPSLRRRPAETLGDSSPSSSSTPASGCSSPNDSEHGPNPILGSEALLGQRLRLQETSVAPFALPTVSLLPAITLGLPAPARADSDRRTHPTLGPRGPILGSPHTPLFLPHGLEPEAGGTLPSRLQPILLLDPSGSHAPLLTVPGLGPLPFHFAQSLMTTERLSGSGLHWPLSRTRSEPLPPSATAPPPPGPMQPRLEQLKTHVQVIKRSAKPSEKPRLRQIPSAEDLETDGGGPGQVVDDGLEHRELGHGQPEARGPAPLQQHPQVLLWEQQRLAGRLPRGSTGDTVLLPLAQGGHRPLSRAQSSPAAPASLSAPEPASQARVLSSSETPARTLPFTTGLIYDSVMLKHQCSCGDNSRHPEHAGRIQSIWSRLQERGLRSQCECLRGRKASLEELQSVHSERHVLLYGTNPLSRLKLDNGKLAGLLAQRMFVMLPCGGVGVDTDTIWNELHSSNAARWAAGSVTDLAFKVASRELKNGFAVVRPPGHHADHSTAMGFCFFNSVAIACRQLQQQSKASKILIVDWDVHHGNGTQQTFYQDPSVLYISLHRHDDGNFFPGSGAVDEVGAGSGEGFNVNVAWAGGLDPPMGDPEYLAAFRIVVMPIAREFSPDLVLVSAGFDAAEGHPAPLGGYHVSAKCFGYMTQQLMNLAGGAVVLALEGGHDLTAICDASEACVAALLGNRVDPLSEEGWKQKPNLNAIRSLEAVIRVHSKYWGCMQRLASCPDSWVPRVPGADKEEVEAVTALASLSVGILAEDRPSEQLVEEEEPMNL

O=C(CCCCCCNC(=O)c1cnc(N(c2ccccc2)c2ccccc2Cl)nc1)NO [CITARINOSTAT]
viability at 0.25 µM (MV4-11 [1]): 84.3% | viability at 0.5 µM (MV4-11 [2]): 81.4% | viability at 4 µM (MV4-11 [3]): 40.9% | Activity (MV4-11 [4]): 10.02% | Activity (MV4-11 [5]): 16.25% | Activity (MV4-11 [6]): 27.95% | Activity (MV4-11 [7]): 4.65%

O=C(NO)c1ccc(CN(Cc2cccnc2)S(=O)(=O)c2cc(F)c(F)c(F)c2F)cc1
IC50 (Histone deacetylase 7): 7.29 µM | IC50 (Histone deacetylase 2): 4.97 µM | viability at 4 µM (MV4-11 [8]): 7.96% | Activity (MV4-11 [9]): 0.94% | Activity (MV4-11 [10]): 2.55% | Activity (MV4-11 [11]): 3.29% | Activity (MV4-11 [12]): 19.29% | Activity (MV4-11 [13]): Active | remaining at 0.5 h [14]: 80.8% | remaining at 1 h [15]: 68.9% | t1/2 [16]: 1.83 h | Cmax [17]: 95.1 ng/mL | Kinetic_solubility [18]: 161.5 µM | IC50 (Ramos): 0.3 µM
